Legend:
HDACs 1–9 = assay: HDAC assay: biochemical profiling against purified HDAC isoforms
HDAC [1] = settings: cited from earlier work
[2] = test system: A2780 human ovarian cancer cells; assay: PET-CT of A2780 tumor xenograft before and after competition with cold SAHA; assay type: in vivo, Nu/Nu mice; settings: after systemic administration
[3] = Blood half-life of 1a after i.v. or p.o. administration; assay type: in vivo, C57BL/6 mice; settings: for dosed compound still present in whole blood: i.v., after initial burst phase
[4] = Biodistribution of 1a after i.v. injection; assay type: in vivo, C57BL/6 mice; settings: 1 hour and 3 hours after i.v. injection
How it was run: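 Six C57BL/6 mice received 241 ± 18 μCi of the 18F-labelled test compound by tail-vein i.v. injection. Groups were killed at 1 h (n=3) and 3 h (n=3) post-injection. Tissues were excised and weighed, and radioactivity was gamma-counted and expressed as %ID/g.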

HDAC [5] = settings: cited from earlier work; remark: listed apart in the source

O=C(CCCCCCC(=O)Nc1ccc([19F])cc1)NO [1b, N-Hydroxy-N'-(4-fluorophenyl)octanediamide]
potency and selectivity of inhibition of primary HDAC targets compared with SAHA (HDACs 1–9; HDACs 1–3 and 6): virtually indistinguishable from SAHA
HDAC isoforms inhibited (HDACs 1–9; profiled against purified HDACs 1–9): inhibited only HDACs 1–3 and 6

O=C(C[18F])NCCCCCC(=O)Nc1ccccc1 [compound 4, 6-([18F]-fluoroacetamide)-1-hexanoicanilide]
metabolism in vivo (HDAC [1]): rapidly metabolized in vivo

O=C(CCCCCCC(=O)Nc1ccc([18F])cc1)NO [1a, 18F-suberoylanilide hydroxamic acid]
accumulation in tumors [2]: accumulate in tumors in a time-dependent manner
dosed compound still present in whole blood ([3]; formulation A (60% PEG400, 40% water)): < 1%
dosed compound still present in whole blood ([3]; formulation B (10%DMSO, 90% water)): ~3%
terminal half-life relative to initial t1/2 ([3]; single bolus i.v.): approximately 10 times longer
HDAC potency (HDACs 1–9): low nanomolar potency
concentration in cardiac tissue [4]: comparatively low concentrations
tissues with highest concentration [4]: kidney, liver and blood
tissues with lowest concentration [4]: thymus and brain

Nc1ccccc1NC(=O)c1ccc(CNC(=O)OCc2cccnc2)cc1 [5b]
HDAC isoform selectivity (HDAC [5]): selective for HDAC1–3
potency relative to SAHA (fold less potent) (HDAC [5]): 20–70 fold
